From ChEMBL document CHEMBL3108711, “Penicillipyrones A and B, meroterpenoids from a marine-derived Penicillium sp. fungus” (2014)
Active and inactive are the calls of the source. No cut-off for these calls is given here.

How the values were obtained:
A549 = experiment: Cytotoxicity against human A549 cells after 48 hrs by MTT assay; type: functional; details: A549, 48 h
Procedure, shortened: (§1)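 Values reported as LC50 (μM), with doxorubicin as the positive control; the rest of the method follows the cited literature protocol.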

K562 = experiment: Cytotoxicity against human K562 cells after 48 hrs by MTT assay; type: functional; details: K562, 48 h, read-out: LC50 (the source's name); procedure, shortened: as §1
Micrococcus luteus = experiment: Antimicrobial activity against Micrococcus luteus IFO 12708 after 24 hrs by two-fold broth dilution assay; type: functional; details: IFO 12708, 24 h
[1] = tested on: Trichophyton mentagrophytes; experiment: Antimicrobial activity against Trichophyton mentagrophytes IFO 40996 after 48 to 72 hrs by two-fold broth dilution assay; type: functional
Hepa-1c1c7 [2] = experiment: Induction of quinone reductase in mouse Hepa-1c1c7 cells after 24 hrs by MTT assay; type: cell-based
Procedure, shortened: (§2)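 QR induction measured in murine Hepa 1c1c7 hepatoma cells. Test concentrations ranged 5−40 μM. Blank control was 0.1% DMSO, and β-NF at 2 μM served as the positive control. Induction is expressed as fold over the blank control.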

Escherichia coli = experiment: Antimicrobial activity against Escherichia coli ATCC 35270 after 24 hrs by two-fold broth dilution assay; type: functional; details: ATCC 35270, 24 h
Proteus vulgaris = experiment: Antimicrobial activity against Proteus vulgaris ATCC 3851 after 24 hrs by two-fold broth dilution assay; type: functional; details: ATCC 3851, 24 h
Salmonella typhimurium = experiment: Antimicrobial activity against Salmonella typhimurium ATCC 14028 after 24 hrs by two-fold broth dilution assay; type: functional, Salmonella enterica subsp. enterica serovar Typhimurium; details: Salmonella enterica, ATCC 14028, 24 h
Trichophyton rubrum = experiment: Antimicrobial activity against Trichophyton rubrum IFO 9185 after 48 to 72 hrs by two-fold broth dilution assay; type: functional
Aspergillus fumigatus = experiment: Antimicrobial activity against Aspergillus fumigatus HIC 6094 after 48 to 72 hrs by two-fold broth dilution assay; type: functional
Candida albicans = experiment: Antimicrobial activity against Candida albicans ATCC 10231 after 48 to 72 hrs by two-fold broth dilution assay; type: functional
Staphylococcus aureus = experiment: Antimicrobial activity against Staphylococcus aureus ATCC 6538p after 24 hrs by two-fold broth dilution assay; type: functional
Bacillus spizizenii = experiment: Antimicrobial activity against Bacillus subtilis ATCC 6633 after 24 hrs by two-fold broth dilution assay; type: functional; details: ATCC 6633, 24 h
Hepa-1c1c7 [3] = experiment: Induction of quinone reductase in mouse Hepa-1c1c7 cells at 40 uM after 24 hrs by MTT assay relative to control; type: cell-based; procedure, shortened: as §2
Hepa-1c1c7 [4] = experiment: Induction of quinone reductase in mouse Hepa-1c1c7 cells at 2 uM after 24 hrs by MTT assay relative to control; type: cell-based
[5] = read-out: LC50 (the source's name)

| Compound | CC50 (A549; read-out: LD50 (the source's name)) [µM] | CC50 (K562) [µM] | MIC (Micrococcus luteus) [mg/L] | CC50 (A549; [5]) [µM] | MIC [1] [mg/L] | Activity (Hepa-1c1c7 [2]) | MIC (Escherichia coli) [mg/L] | MIC (Proteus vulgaris) [mg/L] | MIC (Salmonella typhimurium) [mg/L] | MIC (Trichophyton rubrum) [mg/L] | MIC (Aspergillus fumigatus) [mg/L] | MIC (Candida albicans) [mg/L] | MIC (Staphylococcus aureus) [mg/L] | MIC (Bacillus spizizenii) [mg/L] | Ratio (Hepa-1c1c7 [3]) | Activity (Hepa-1c1c7 [4]) | Activity (Hepa-1c1c7 [3]) |
| --- | --- | --- | --- | --- | --- | --- | --- | --- | --- | --- | --- | --- | --- | --- | --- | --- | --- |
| COc1cccc2c1C(=O)c1c(O)c3c(c(O)c1C2=O)C[C@@](O)(C(=O)CO)C[C@@H]3O[C@H]1C[C@H](N)[C@H](O)[C@H](C)O1 [DOXORUBICIN] | 1.2 | 0.99 |  |  |  |  |  |  |  |  |  |  |  |  |  |  |  |
| Cc1cc(=O)c2c(o1)O[C@@]1(C)[C@@H](CC[C@H]3C(C)(C)C(=O)CC[C@@]31C)C2 |  | 50 | > 100 | 17 | > 100 | Dose-dependent effect | > 100 | > 100 | > 100 | > 100 | > 100 | > 100 | > 100 | > 100 | 1.9 |  |  |
| O=c1cc(-c2ccccc2)oc2ccc3ccccc3c12 |  |  |  |  |  |  |  |  |  |  |  |  |  |  |  | Active |  |
| Cc1cc(=O)c2c(o1)O[C@@]1(C)[C@@H](CC[C@H]3C(C)(C)[C@@H](O)CC[C@@]31C)C2 |  | 28 | > 100 | 15 | > 100 |  | > 100 | > 100 | > 100 | > 100 | > 100 | > 100 | > 100 | > 100 |  |  | inactive |
